# Assay outcomes from PubChem BioAssay.
# The sample as a whole holds a higher share of hits than the screen did.
# L major viab: Leishmania major promastigote growth inhibition, primary screen; Leishmania major promastigotes, resazurin fluorescence viability; 200,000 tested, 9% active; inhibition, % at 10 µM; in the data active = inhibition above about 50%;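 note: promastigotes grown with compound for 44 hours at 28 °C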
# S1P3 antag: S1P3 receptor antagonists, primary screen, cell-based | CHO S1P3 NFAT-BLA reporter, FRET fluorescence, antagonist mode | inhibition, % at 4.98 µM | 170,000 tested, 0.27% active;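 active = inhibition above the plate cutoff, the mean inhibition of test wells on that plate plus 3 SD, cut at about 28% in these data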;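 note: cells challenged with S1P at its EC80 of 0.8 µM; blue over green emission ratio from cleaved BLA substrate after 4 h stimulation; 0% = S1P-stimulated wells and 100% = unstimulated DMSO-only wells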
# Target sequence (Q99500 whole entry, looked up): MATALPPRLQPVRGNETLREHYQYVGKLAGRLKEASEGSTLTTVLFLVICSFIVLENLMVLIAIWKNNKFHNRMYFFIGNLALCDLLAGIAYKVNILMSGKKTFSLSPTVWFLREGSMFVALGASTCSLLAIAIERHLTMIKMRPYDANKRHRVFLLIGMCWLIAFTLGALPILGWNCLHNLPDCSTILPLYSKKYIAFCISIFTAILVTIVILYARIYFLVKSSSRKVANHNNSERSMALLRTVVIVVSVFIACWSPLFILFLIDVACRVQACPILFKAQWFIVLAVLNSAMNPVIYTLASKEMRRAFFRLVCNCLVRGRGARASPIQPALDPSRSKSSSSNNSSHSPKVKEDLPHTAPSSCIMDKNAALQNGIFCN
# S1P4 antag: S1P4 receptor antagonists, primary screen, cell-based; S1P4-expressing cells, antagonist mode, reporter read-out; inhibition, % at 4.98 µM; Sphingosine 1-phosphate receptor 4 (Homo sapiens), O95977; 220,000 tested, 0.26% active; in the data active = inhibition above about 29%;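 note: 0% = wells stimulated with agonist and 100% = vehicle wells without agonist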
# S1P4 agonist: S1P4 receptor agonists, primary screen, cell-based. Sphingosine 1-phosphate receptor 4 (Homo sapiens), O95977. 220,000 tested, 0.35% active. S1P4-expressing cell line, agonist reporter assay. activation, % at 4.98 µM. AID 1509, 2009; in the data active = activation above about 11%;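 note: 0% = DMSO vehicle and 100% = reference agonist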
# MDM2 E3 inh: MDM2-luciferase reporter signal enhancers, primary screen, MDM2 E3 ligase inhibitor project, cell-based, luminescence, 1536-well; E3 ubiquitin-protein ligase Mdm2 (Homo sapiens), Q00987; cell-based MDM2 ubiquitination luciferase reporter, 2 h; 0 = plate control, 100 = twice control, blank-subtracted; signal enhancement, % at 5 µM; 210,000 tested, 0.11% active;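 active = signal enhancement of 30% or more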;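 note: luminescence tracks abundance of the self-degrading MDM2-luciferase fusion protein; higher signal means inhibition of MDM2 E3 ligase activity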
#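 test system = mammalian cells stably expressing self-ubiquitinating, self-degrading MDM2 E3–luciferase fusion | quantity = 2000 cells/well | incubation = cell settling 4 h, compound treatment 2 h, both 37 °C | signal = luminescence with SteadyLite reagent, 15 min at room temperature | evaluation = % enhancement relative to plate controls after blank subtraction | benchmarks = plate controls and plate blanks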
# Numbers without * were called inactive; / = no result given.
SMILES,L major viab,S1P3 antag,S1P4 antag,S1P4 agonist,MDM2 E3 inh
CN1CCN(c2nc(-c3ccc(Cl)s3)cs2)CC1,85*,4,-17,-1,-25
COc1cc(OC)cc(N(C(=O)c2ccco2)C(C(=O)NC2CCCC2)c2ccc(N(C)C)cc2)c1 (stereo not given),17,-5,-6,0,-19
COC(=O)C1=C(O)/C(=C\c2sccc2C)N=C1C,54*,3,1,-1,-7
CCOC(=O)C1(Cc2cccc(OC)c2)CCN(Cc2cccc(O)c2)CC1,22,0,-7,1,-9
CN(Cc1ccccc1)c1ccc(N2C(=O)CCC2=O)cc1[N+](=O)[O-],-6,-46,7,0,-3
CCN(CC)c1ccc(N=Cc2ccc(N(CC)CC)cc2O)cc1,100*,/,-13,-1,-7
COc1ccccc1N1CCN(C(CNC(=O)C2CCCCC2)c2cccnc2)CC1 (stereo not given),51*,-2,-10,1,-17
O=C(Nc1cccc(C(F)(F)F)c1)N(Cc1ccc(Cl)cc1)CC(O)C(F)(F)F (stereo not given),96*,/,-3,0,-5
O=C(Nc1nnc(SCC(=O)N2CCCc3ccccc32)s1)c1cccc2ccccc12,96*,1,-13,3,-1
N#CCCN(C(=O)CCl)c1cccc(Cl)c1,51*,-14,2,-1,-18
Cc1ccc(-n2c(=O)c3ccccc3n(CC(=O)C(C)(C)C)c2=O)cc1,3,-7,-9,-2,-90
CC(=O)c1ccc(N2CCN(c3ccc(C(F)(F)F)cn3)CC2)cc1,12,77*,4,1,-33
O=C(C1CCN(CCCc2ccccc2)CC1)N1CCCCC1,-6,/,6,-1,-21
COc1ccc(OCCCn2cc(/C=C3/C(=N)N4C=C(C)SC4=NC3=O)c3ccccc32)cc1,87*,2,12,0,-5
COc1cccc(CSc2nc3ccccc3cc2C=O)c1,97*,/,7,-3,-9
Clc1ccc(CO/N=C2\CCCc3nonc32)c(Cl)c1,-11,19,-14,0,-3
Cn1c(Sc2ccc(Br)cc2)c(C=O)c2ccccc21,57*,/,-4,-2,4
Cc1ccc(O)c(/C=N/NC(=O)c2[nH]ncc2Br)c1,98*,23,-17,4,-28
O=C(N/N=C\c1ccco1)Nc1cccc(Cl)c1,63*,-2,8,-1,-13
CCOC(=O)C1=C(Cc2ccc(Cl)cc2)C(=O)c2ccccc2C1=O,91*,/,3,0,-2
O=C(CNc1ccccc1)N/N=C/c1c[nH]c2ccccc12,-2,7,-9,0,-5
O=C(NC(=S)NCCCN1CCOCC1)c1ccc([N+](=O)[O-])cc1,53*,-9,-1,0,1
c1ccc2oc(SCc3cn4ccccc4n3)nc2c1,7,/,2,2,-11
CCN(CC)c1cc(C)c2cc(NC(=O)c3ccc(Br)o3)ccc2n1,80*,/,7,-1,-3
Cc1ccc(C(=O)CSc2nnnn2C(C)C)c(C)c1,34,/,-27,0,-3
SMILES,L major viab,S1P3 antag,S1P4 antag,S1P4 agonist,MDM2 E3 inh
CCOC(=O)c1cc(C(=O)c2cc(F)ccc2O)coc1=N,-10,-6,-8,0,-3
Cc1ccc2nc(Cl)c(C3CC(c4cccs4)=NN3S(C)(=O)=O)cc2c1 (stereo not given),84*,4,-7,0,2
CC1CC(N(C(=O)c2ccco2)c2ccccc2)c2ccccc2N1C(=O)c1ccco1 (stereo not given),62*,/,-2,-2,-30
CCC(C)(C)NC(=O)CN(C(=O)c1snc(C(N)=O)c1N)c1ccc2c(c1)OCCO2,13,-7,-19,0,-8
Cc1ccc(Nc2ncccc2C(=O)NCc2cccs2)c(C)c1,96*,/,1,1,-8
COc1ccc(-c2nc(-c3cccc(C)c3)nc(N3CCN(C)CC3)c2C#N)cc1,86*,/,6,-2,-4
Cc1ccc2c(c1)S/C(=C/c1ccc[n+](CCO)c1)N2C,82*,-12,-8,0,-8
O=C(NC1CCCC1)c1ccc([N+](=O)[O-])s1,98*,13,-9,1,-3
O=c1c2ccccc2sn1-c1ccc(S(=O)(=O)N2CCCCC2)cc1,4,-9,-12,1,/
CCCCc1ccc(-c2nc(NC(=O)C3C4CCC(O4)C3C(=O)O)sc2C)cc1 (stereo not given),-5,/,5,-6,-11
Cc1ccc(NC(=S)N(N)CCO)cc1,-4,-12,3,3,-22
O=C1C2CC(O)CN2C(=O)N1c1ccccc1 (stereo not given),-3,-27,3,-4,-18
CC(/C=C/c1ccc2c(c1)OCO2)=N/NC(=O)c1ccncc1,/,8,15,-4,-1
O=C(Oc1cccc(C(=S)N2CCOCC2)c1)c1cc([N+](=O)[O-])cc([N+](=O)[O-])c1,-7,-22,6,-1,-2
c1ccc(Cn2nnnc2C(c2ccncc2)N2CCOCC2)cc1 (stereo not given),-6,-14,14,0,-5
CC12CCC(C(=O)N3CCCCC3)([C@H](Br)C1=O)C2(C)C (stereo not given in full),/,-9,6,-1,/
CCN1CCN(C(=O)CCc2nc3ccccc3c(=O)[nH]2)CC1,-1,/,-6,0,37*
Cn1c(=O)[nH]c(=O)c2c1nc(N1CCOCC1)n2CCSc1ncccn1,1,-23,0,2,/
COc1ccc(-n2c(=O)c3c4c(sc3n3c(=S)[nH]nc23)COC(C(C)C)C4)cc1 (stereo not given),/,2,16,1,-21
O=C(O)COc1ccc(/C=N/NC(=O)Cc2ccc(Cl)cc2)cc1,/,-5,-14,2,-7
COc1cc(NS(=O)(=O)c2cc(C)ccc2OC)c(OC)cc1Cl,99*,7,-15,-1,-15
O=C(CN1CCCCCC1)Nc1ccc(S(=O)(=O)N2CCOCC2)cc1,55*,0,-15,-1,7
CC[C@@H](C)C(N)c1cn([C@@H](CCC(=O)O)C(=O)N2CCNCC2)nn1 (stereo not given in full),-3,-9,-4,-1,/
Cc1cccc2sc(NC(=O)C3c4ccccc4Oc4ccccc43)nc12,81*,/,-8,-2,-8
O=C(NN1C(=O)c2ccc(-c3ccc4c(c3)C(=O)N(NC(=O)c3cccnc3)C4=O)cc2C1=O)c1cccnc1,-5,-21,-22,0,-42
Cn1c(CN2CCCCC2)nc2cc(NS(=O)(=O)c3ccc(Cl)cc3)ccc21,66*,21,-9,1,-7
